Assay results taken from ChEMBL document CHEMBL4004850, “Rational design of reversible inhibitors for trehalose 6-phosphate phosphatases” (Eur J Med Chem, 2017).

T1: Trehalose-phosphatase (Brugia malayi, UniProt A8NS89)
T1 sequence (A8NS89 whole entry): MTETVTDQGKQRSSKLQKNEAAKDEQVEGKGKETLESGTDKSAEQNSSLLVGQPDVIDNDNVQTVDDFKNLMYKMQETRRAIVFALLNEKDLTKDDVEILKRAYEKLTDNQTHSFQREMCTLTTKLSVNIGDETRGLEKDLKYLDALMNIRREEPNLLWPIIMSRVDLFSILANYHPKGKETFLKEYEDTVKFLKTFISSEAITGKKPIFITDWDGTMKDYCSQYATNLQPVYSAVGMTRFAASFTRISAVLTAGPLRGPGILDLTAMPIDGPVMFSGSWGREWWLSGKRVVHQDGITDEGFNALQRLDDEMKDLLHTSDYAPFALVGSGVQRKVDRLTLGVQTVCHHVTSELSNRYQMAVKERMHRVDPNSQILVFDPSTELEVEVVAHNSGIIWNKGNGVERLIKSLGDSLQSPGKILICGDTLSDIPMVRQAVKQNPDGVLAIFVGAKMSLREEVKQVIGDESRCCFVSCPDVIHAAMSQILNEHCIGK

T2: Trehalose-phosphatase (Brugia malayi) (UniProt A8NS89)
T2 sequence (whole entry): T1 sequence (A8NS89 whole entry)

B1: Trehalose-phosphatase (Brugia malayi), A8NS89 (protein)
chain: T1 sequence (A8NS89 whole entry)
B2: D-glycero-beta-D-manno-heptose-1,7-bisphosphate 7-phosphatase (Pseudomonas putida (strain ATCC 47054 / DSM 6125 / NCIMB 11950 /KT2440)), Q88RS0 (protein)
chain: MKLLILDRDGVINYDSDAYIKTLEEWVPIPGSVDAIAQLSKAGWTVAVATNQSGIARGYYPLATLEAMHARLRALVAEQGGEVGHIVYCPHGPDEGCDCRKPKPGMLRAIAEHYQIGLEGVWFVGDSKGDLEAALAVGAQPVLVKTGKGERTLEKGVPETTLIFDDLAAIARELI

What was measured:
Escherichia coli = details: 200 uM
[1] = Inhibition of Salmonella typhimurium T6PP using T6P as substrate by Lineweaver-Burk plot analysis; set-up: species or system Salmonella enterica subsp. enterica serovar Typhimurium
In short: (§1)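 Continuous phosphate-release assay (EnzChek, MESG/purine nucleoside phosphorylase) at 25 °C. Initial velocities of T6P hydrolysis by T6PP were taken at varied T6P with inhibitor at 0, Ki and 2×Ki. Km and Vmax come from double-reciprocal plots.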

[2] = system: Bacteroides thetaiotaomicron; details: 200 uM
Shigella boydii [3] = assay: Inhibition of Shigella boydii T6PP assessed as Km for substrate using T6P as substrate by Lineweaver-Burk plot analysis
In short: as §1

[4] = system: Salmonella enterica subsp. enterica serovar Typhimurium; assay: Inhibition of Salmonella typhimurium T6PP assessed as Km for substrate using T6P as substrate by Lineweaver-Burk plot analysis
In short: as §1

Ascaris suum [5] = assay: Inhibition of Ascaris suum T6PP assessed as Km for substrate using T6P as substrate by Lineweaver-Burk plot analysis
In short: as §1

Ascaris suum [6] = assay: Inhibition of Ascaris suum T6PP assessed as Vmax for substrate using T6P as substrate by Lineweaver-Burk plot analysis
In short: as §1

[7] = system: Salmonella enterica subsp. enterica serovar Typhimurium; assay: Inhibition of Salmonella typhimurium T6PP assessed as Vmax for substrate using T6P as substrate by Lineweaver-Burk plot analysis
In short: as §1

[8] = Inhibition of Shigella boydii T6PP using T6P as substrate by Lineweaver-Burk plot analysis
In short: as §1

[9] = Inhibition of Ascaris suum T6PP using T6P as substrate by Lineweaver-Burk plot analysis
Shigella boydii [10] = assay: Inhibition of Shigella boydii T6PP assessed as Vmax for substrate using T6P as substrate by Lineweaver-Burk plot analysis
In short: as §1

Trehalose-phosphatase [11] = biological target: T1, Trehalose-phosphatase; assay: Competitive inhibition of Brugia malayi T6PP using T6P as substrate by Lineweaver-Burk plot analysis
In short: as §1

[12] = biological target: T2, Trehalose-phosphatase (Brugia malayi); assay: Inhibition of Brugia malayi T6PP using T6P as substrate assessed as fraction of enzyme unbound with compound by measuring ratio of initial velocities of T6P substrate hydrolysis in presence and absence of compound at 1 mM […] by BioMol green dye based HTS assay
Shigella boydii [13] = assay: Inhibition of Shigella boydii T6PP using T6P as substrate assessed as fraction of enzyme unbound with compound by measuring ratio of initial velocities of T6P substrate hydrolysis in presence and absence of compound at 1 mM after 5 mins by BioMol green dye based HTS assay
In short: (§2)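 Freshly purified St-T6PP or Sb-T6PP (5–25 nM) in 50 mM Hepes pH 7.5, 25 mM NaCl, 2 mM MgCl₂, 5% glycerol at 25 °C. T6P at half saturation (Km) for each enzyme. Hydrolysis rate was compared with and without 1 mM inhibitor; phosphate read at 625 nm after 30 min incubation. The ratio VI/V gives the fraction of enzyme not inhibitor-bound.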

Ascaris suum [14] = assay: Inhibition of Ascaris suum T6PP using T6P as substrate assessed as fraction of enzyme unbound with compound by measuring ratio of initial velocities of T6P substrate hydrolysis in presence and absence of compound at 1 mM after 5 mins by BioMol green dye based HTS assay
In short: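 T6P is at half saturation ([T6P] = Km), with and without 1 mM inhibitor, at 25 °C. Released phosphate is detected with dye (30 min incubation) by A625. The reported value is V_I/V, the initial-velocity ratio.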

[15] = system: Salmonella enterica subsp. enterica serovar Typhimurium; assay: Inhibition of Salmonella typhimurium T6PP using T6P as substrate assessed as fraction of enzyme unbound with compound by measuring ratio of initial velocities of T6P substrate hydrolysis in presence and absence of compound at 1 mM after 5 mins by BioMol green dye based HTS assay
In short: as §2

Trehalose-phosphatase [16] = biological target: T1, Trehalose-phosphatase; assay: Reversible competitive inhibition of Brugia malayi T6PP using T6P as substrate by Lineweaver-Burk plot analysis
[17] = system: Salmonella enterica subsp. enterica serovar Typhimurium; assay: Activity at Salmonella typhimurium T6PP
Ascaris suum [18] = assay: Activity at Ascaris suum T6PP
[19] = system: Mycobacterium tuberculosis; assay: Activity at Mycobacterium tuberculosis T6PP
Shigella boydii [20] = assay: Activity at Shigella boydii T6PP
[21] = compound: O=S(=O)(O)OC[C@H]1O[C@H](Oc2ccccc2)[C@H](O)[C@@H](O)[C@@H]1O; assay: (§3) Reversible competitive inhibition of Brugia malayi T6PP assessed as Vmax for substrate using T6P as substrate by Lineweaver-Burk plot analysis
[22] = compound: O=S(=O)(O)OC[C@H]1O[C@@H](Oc2ccccc2)[C@H](O)[C@@H](O)[C@@H]1O; assay: as §3
[23] = compound: O=S(=O)(O)OC[C@H]1O[C@H](OCc2ccccc2)[C@H](O)[C@@H](O)[C@@H]1O; assay: (§4) Competitive inhibition of Brugia malayi T6PP assessed as Km for substrate using T6P as substrate by Lineweaver-Burk plot analysis
In short: as §1

[24] = compound: CCCCCCCCc1ccc(O[C@@H]2O[C@H](COS(=O)(=O)O)[C@@H](O)[C@H](O)[C@H]2O)cc1; assay: as §4
In short: as §1

[25] = compound: CCCCCCCCc1ccc(O[C@H]2O[C@H](COS(=O)(=O)O)[C@@H](O)[C@H](O)[C@H]2O)cc1; assay: as §4
In short: as §1

[26] = compound: CCCCCCc1ccc(O[C@H]2O[C@H](COS(=O)(=O)O)[C@@H](O)[C@H](O)[C@H]2O)cc1; assay: as §4
In short: as §1

[27] = compound: O=S(=O)(O)OC[C@H]1O[C@H](OCc2ccccc2)[C@H](O)[C@@H](O)[C@@H]1O; assay: (§5) Competitive inhibition of Brugia malayi T6PP assessed as Vmax for substrate using T6P as substrate by Lineweaver-Burk plot analysis
In short: as §1

[28] = compound: CCCCCCCCc1ccc(O[C@@H]2O[C@H](COS(=O)(=O)O)[C@@H](O)[C@H](O)[C@H]2O)cc1; assay: as §5
In short: as §1

[29] = compound: CCCCCCCCc1ccc(O[C@H]2O[C@H](COS(=O)(=O)O)[C@@H](O)[C@H](O)[C@H]2O)cc1; assay: as §5
In short: as §1

[30] = compound: CCCCCCc1ccc(O[C@H]2O[C@H](COS(=O)(=O)O)[C@@H](O)[C@H](O)[C@H]2O)cc1; assay: as §5
In short: as §1

[31] = substrate: O=P(O)(O)OC[C@H]1O[C@@H](Oc2ccccc2)[C@H](O)[C@@H](O)[C@@H]1O; assay: Activity at Brugia malayi T6PP
[32] = compound: O=S(=O)(O)OC[C@H]1O[C@H](Oc2ccccc2)[C@H](O)[C@@H](O)[C@@H]1O; assay: (§6) Reversible competitive inhibition of Brugia malayi T6PP assessed as Km for substrate using T6P as substrate by Lineweaver-Burk plot analysis
[33] = compound: O=S(=O)(O)OC[C@H]1O[C@@H](Oc2ccccc2)[C@H](O)[C@@H](O)[C@@H]1O; assay: as §6
[34] = substrate: CCCCCCCCc1ccc(O[C@H]2O[C@H](COS(=O)(=O)O)[C@@H](O)[C@H](O)[C@H]2O)cc1; details: Pseudomonas putida KT2440; 200 uM
[35] = substrate: CCCCCCCCc1ccc(O[C@H]2O[C@H](COS(=O)(=O)O)[C@@H](O)[C@H](O)[C@H]2O)cc1; details: Pseudomonas putida KT2440; 200 uM; remark: listed apart in the source

Molecule	Ki [1] [µM]	Km (Shigella boydii [3]) [µM]	Km [4] [µM]	Km (Ascaris suum [5]) [µM]	Vmax (Ascaris suum [6]) [µM/s]	Vmax [7] [µM/s]	Ki [8] [µM]	Ki [9] [µM]	Vmax (Shigella boydii [10]) [µM/s]	Ki (Trehalose-phosphatase [11]) [µM]	Ratio [12]	Ratio (Shigella boydii [13])	Ratio (Ascaris suum [14])	Ratio [15]	also measured
CCCCCCCCc1ccc(O[C@H]2O[C@H](COS(=O)(=O)O)[C@@H](O)[C@H](O)[C@H]2O)cc1	56	246	387	406	0.48	0.173	21	80 to 84	0.897	5.3	–	–	–	–	Vmax (Escherichia coli): 0.0605 µM/s; Vmax [2]: 0.0788 µM/s
CCCCCCCCc1ccc(O[C@@H]2O[C@H](COS(=O)(=O)O)[C@@H](O)[C@H](O)[C@H]2O)cc1	120	222	428	336	0.343	0.183	13	180	0.495	60 to 61	0.07	0.04	0.02	0.01	–
O=S(=O)(O)OC[C@H]1O[C@@H](Oc2ccccc2)[C@H](O)[C@@H](O)[C@@H]1O	–	–	–	–	–	–	–	–	–	–	0.52	0.76	0.92	0.81	Ki (Trehalose-phosphatase [16]): 800 to 830 µM
O=S(=O)(O)OC[C@H]1O[C@@H](Oc2ccc(-c3ccccc3)cc2)[C@H](O)[C@@H](O)[C@@H]1O	–	–	–	290	0.436	–	–	1800	–	–	0.58	0.84	0.9	0.85	–
O=P(O)(O)OC[C@H]1O[C@@H](Oc2ccccc2)[C@H](O)[C@@H](O)[C@@H]1O	–	–	–	–	–	–	–	–	–	–	0.79	0.94	0.98	0.77	kcat [17]: 0.41 ×10⁻² /s; kcat (Ascaris suum [18]): 0.96 ×10⁻² /s; kcat [19]: 0.71 ×10⁻² /s; kcat (Shigella boydii [20]): 0.71 ×10⁻² /s
O=S(=O)(O)OC[C@H]1O[C@H](Oc2ccccc2)[C@H](O)[C@@H](O)[C@@H]1O	–	–	–	–	–	–	–	–	–	–	0.42	0.76	0.71	0.64	Ki (Trehalose-phosphatase [16]): 320 µM
CCCCCCc1ccc(O[C@H]2O[C@H](COS(=O)(=O)O)[C@@H](O)[C@H](O)[C@H]2O)cc1	280	239	394	353	0.631	0.495	78	350	0.541	80 to 82	–	–	–	–	–
B1	–	–	–	–	–	–	–	–	–	–	–	–	–	–	Vmax [21]: 0.496 µM/s; Vmax [22]: 0.57 µM/s; Km [23]: 127 µM; Km [24]: 156 µM; Km [25]: 229 µM; Km [26]: 234 µM; Vmax [27]: 0.457 µM/s; Vmax [28]: 0.584 µM/s; Vmax [29]: 0.924 µM/s; Vmax [30]: 0.375 µM/s; kcat [31]: 1.4 ×10⁻² /s; Km [32]: 109 µM; Km [33]: 126 µM
B2	–	–	–	–	–	–	–	–	–	–	–	–	–	–	Vmax [34]: 0.106 µM/s; Vmax [35]: 0.0175 µM/s
